Source: PubChem BioAssay (Broad Institute)
A selection: hits, their analogues and other compounds. The true share with any hit is near 4%.
E-sel inducer: E-selectin induction in HUVECs, primary screen, imaging, HUVEC, immunofluorescence imaging, single point; P16581; normalized: neutral wells 0, TNF-alpha wells 100; activation, % at 7.58 µM; 260,000 tested, 0.37% active; AID 686992, 2013;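 active = mean E-selectin-positive cell signal at least 10% of the positive control, reached in at least 60% of replicates, without over 20% cell loss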
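assay system = HUVEC, human umbilical vein endothelial cells | input = 3,000 HUVEC seeded per well | medium = EGM-2 growth medium on 0.1% gelatin-coated wells | dosing = one compound dose added by pin transfer | signal = immunofluorescence imaging | read-out basis = % PE-positive cells | control set = TNF-alpha, DMSO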
FGF22 binding: binders of human FGF22 protein, primary screen, FGF22 synaptogenesis inhibitor project, biophysical, thermal shift, single point | Fibroblast growth factor 22 (Homo sapiens), Q9HCT0 | recombinant FGF22 thermal shift, SYPRO orange fluorescence; percent of sucrose octasulfate shift, DMSO zero | activity (Tm shift, normalised), % at 9.99 µM | 340,000 tested, 1.5% active | AID 651658, 2012;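 active = mean Tm shift, scaled 0 neutral to 100 positive control, at about 1.3% or above, every replicate too, limit read from the data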
Target sequence (Q9HCT0 whole entry, looked up): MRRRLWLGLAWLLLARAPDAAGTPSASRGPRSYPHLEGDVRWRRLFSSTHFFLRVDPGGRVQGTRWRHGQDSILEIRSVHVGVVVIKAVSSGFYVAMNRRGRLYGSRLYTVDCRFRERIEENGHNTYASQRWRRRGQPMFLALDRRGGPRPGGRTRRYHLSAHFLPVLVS
FN deposit inh: inhibitors of fibronectin matrix deposition, primary screen, AH1F cells, Alexa488-fibronectin fluorescence, plate reader; 350,000 tested, 0.086% active; AH1F fibroblasts, overnight; inhibition, % at 12.6 µM;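 active = mean inhibition across replicates of 30% or more, regardless of how many single replicates reach that level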;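 also: positive control wells lacked labelled fibronectin entirely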
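Assay system: AH1F fibroblasts / Quantity: 10000 cells per well / Medium: DMEM plus 2% serum, read in PBS / Reagent: labelled fibronectin 24 nM / Dosing: single dose, pinned / Times: 1 h cell attachment, overnight exposure to compound and label / Signal: fluorescence, ex 485 nm, em 525 nm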
Ecoli rRNA inh: reduced GFP signal of wild-type E. coli, primary screen, bacterial rRNA inhibitor project, GFP/RFP fluorescence, OD600, single point; GFP signal change (wild-type ribosome), % (test concentration not listed); 350,000 tested, 1.6% active; E. coli WT GFP vs humanized-ribosome RFP mutants, 24 h; active compounds read low; DMSO median 0, no signal -100;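 active = significant combined selectivity score with lowered wild-type GFP, culture density cut under 30%, mutant RFP and density less affected; inactive = any of these conditions unmet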
C2C12 statin: suppressors of statin myotoxicity in C2C12 myotubes, primary screen, cell-based, single point, plate reader. AID 602340, 2012. rescue of ATP level, % at 7.49 µM. 330,000 tested, 0.78% active. C2C12 myotubes + simvastatin, ATP luminescence, 48 h; scaled: DMSO 0, geranylgeraniol control 100;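 active = mean ATP rescue above about 67%, or every replicate alone reaching that limit, limit read from the data, passing the limit was not always enough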;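 also: myotubes were challenged with 10 µM simvastatin during compound exposure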
SIRT5 inh: SIRT5 desuccinylase inhibitors, primary screen, biochemical, fluorescence imaging, single point, set 5. Purified SirT5, succinyl-peptide AMC, trypsin-coupled fluorescence. inhibition, % at 15 µM. 330,000 tested, 1.1% active; in the data active = inhibition above about 15%
Target sequence (Q9NXA8 whole entry, looked up): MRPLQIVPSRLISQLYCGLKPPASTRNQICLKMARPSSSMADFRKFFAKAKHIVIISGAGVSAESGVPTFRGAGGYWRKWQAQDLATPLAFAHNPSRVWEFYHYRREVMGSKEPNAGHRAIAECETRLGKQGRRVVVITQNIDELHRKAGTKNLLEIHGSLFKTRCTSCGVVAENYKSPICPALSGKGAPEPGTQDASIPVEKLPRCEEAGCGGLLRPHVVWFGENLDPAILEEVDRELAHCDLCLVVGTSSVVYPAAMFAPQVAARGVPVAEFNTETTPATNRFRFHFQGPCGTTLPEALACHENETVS
* marks the source's active call; other numbers are inactive results; ? = inconclusive; . = no result shown.

SMILES | E-sel inducer | FGF22 binding | FN deposit inh | Ecoli rRNA inh | C2C12 statin | SIRT5 inh
COc1ccc(S(=O)(=O)N(C)C[C@H]2OCCCC[C@H](C)Oc3ccc(NS(=O)(=O)c4ccc(C)cc4)cc3C(=O)N([C@@H](C)CO)C[C@H]2C)cc1 | 0 | 0 | . | 2 | 9 | 20*
O=C(NCCN1CCOCC1)c1ccc2c(c1)N(Cc1cccc(F)c1)C(=O)c1ccccc1S2 | . | 0 | 4 | -14 | -8 | 0
CC(NC(=S)Nc1ccc(F)cc1)c1ccccc1 (configuration not stated) | . | . | -11 | -7 | 15 | -4
O=C(O)c1cccc(NC(=S)NC(NC(=O)c2cccc([N+](=O)[O-])c2)C(Cl)(Cl)Cl)c1 (configuration not stated) | . | 2.8* | -1 | 4 | 4 | 0
COCC(=O)Nc1ccc2c(c1)C(=O)N(C)[C@@H]1CC[C@H](CC(=O)NCCCN(C)C)O[C@@H]1CO2 | 0 | 0 | 5 | 6 | -1 | -5
COc1cccc(CN2C[C@@H]3N[C@H](C2)C3c2ccc(-c3ccccc3F)cc2)c1 (some centres not stated) | 0 | . | 1 | -60 | . | 5
CC(C)CC#Cc1ccc2c(c1)O[C@H](CN(C)S(=O)(=O)c1ccc(F)cc1)[C@@H](C)CN([C@H](C)CO)S2(=O)=O | -3 | 0 | -15 | 2 | -36 | 8
OCCN1CCN(c2ncnc3c2sc2nc(N4CCOCC4)c4c(c23)CCC4)CC1 | . | 0 | . | -13 | -1 | -1
C[C@@H]1CCCCO[C@@H](CN(C)Cc2ccc(C(F)(F)F)cc2)[C@H](C)CN([C@@H](C)CO)C(=O)c2cc(NS(=O)(=O)c3cccs3)ccc2O1 | 0 | 0 | . | -1 | 72* | 19*
CC(C(=O)Nc1ccccc1C(=O)O)n1c(C(F)(F)F)nc2ccccc21 (configuration not stated) | 0 | 43* | -3 | -1 | 9 | 0
C[C@@H]1CN([C@@H](C)CO)C(=O)c2cc(NS(=O)(=O)c3cn(C)cn3)ccc2O[C@@H](C)CCCCO[C@H]1CN(C)Cc1ccncc1 | 0 | 0 | . | -3 | . | 0
CC(C)CN1CCN(Cc2cccn2-c2cccnc2)CC1CCO (configuration not stated) | 0 | 43* | 10 | . | . | 1
COc1cccc(CNC(=O)CN2c3cccc4cccc(c34)S2(=O)=O)c1 | 2 | 0 | -1 | -37* | -3 | -3
C[C@@H](NC(=O)C[C@H]1C=C[C@H](NC(=O)Cc2ccccn2)[C@H](CO)O1)c1ccccc1 | 0 | 0 | 1 | -1 | -20 | 3
Cc1noc(C)c1NC(=O)Nc1ccc2c(c1)C(=O)N([C@H](C)CO)C[C@H](C)[C@@H](CN(C)Cc1ccc(C(F)(F)F)cc1)OCCCC[C@@H](C)O2 | 0 | 0 | . | 4 | . | 26*
Cc1ccc(N(CC(=O)NC(C)(C)C)C(=O)CNC(=O)c2cccs2)c(C)c1 | . | 43* | . | 15 | . | -1
CC1CCN(C(=O)COc2cccc3c2CCN(Cc2ccccc2)C3=O)CC1 | 1 | 0 | . | -28 | -11 | -7
Nc1cc(=O)[nH]c(N)n1 | ? | 0 | 7 | -13* | 6 | 3
CCN1CCN(C2=C(NS(=O)(=O)c3ccc(C)cc3)C(=O)c3ccccc3C2=O)CC1 | . | 0 | -4 | -18* | 6 | 1
Cc1ccc(C2CC(=O)C=C(NCC(C)C)C2)cc1 (configuration not stated) | -3 | 0 | 0 | 5 | 4 | 15*
Cc1ccccc1-c1ccc([C@H]2[C@@H](CO)N3C(=O)CN(C(=O)c4ccccc4)C[C@@H]23)cc1 | 0 | . | . | -2 | . | -2
C[C@H](CO)N1C[C@H](C)[C@@H](CN(C)C(=O)Cc2ccncc2)Oc2cc(C#CC3(O)CCCC3)ccc2S1(=O)=O | 0 | . | -4 | 1 | 1 | .
O=C(NCC[C@@H]1CC[C@@H](NC(=O)C2CC2)[C@@H](CO)O1)Nc1ccc(C(F)(F)F)cc1 | 1 | 0 | 10 | -4 | -19 | -1
Cc1ccc(S(=O)(=O)NC2c3cccc4cccc(c34)C2Sc2nc(C)cc(C)n2)cc1 (configuration not stated) | . | . | -6 | . | . | .
O=C(NC(=S)N1CCN(C/C=C/c2ccccc2)CC1)c1ccc(Cl)nc1 | . | 0 | -1 | -49* | -17 | 0
SMILES | E-sel inducer | FGF22 binding | FN deposit inh | Ecoli rRNA inh | C2C12 statin | SIRT5 inh
O=C(c1ccc(Cl)c(S(=O)(=O)N2CCCCCC2)c1)N1CCN(c2ccccc2O)CC1 | -1 | 0 | -7 | -44* | . | -1
O=C(Nc1cccc(Cl)c1)Nc1nccs1 | . | . | -1 | . | -10 | .
C[C@@H]1CN([C@H](C)CO)C(=O)c2cc(NS(C)(=O)=O)ccc2O[C@@H](C)CCCCO[C@@H]1CN(C)C(=O)NC1CCCCC1 | . | 0 | -4 | 5 | . | 2
Cc1noc(C)c1S(=O)(=O)Nc1ccc2c(c1)CC(=O)N([C@H](C)CO)C[C@@H](C)[C@@H](CN(C)Cc1ccc(C(F)(F)F)cc1)O2 | 5 | 0 | . | -6 | 83* | 0
COc1ccc(C(=O)N/C(=C\c2cccc([N+](=O)[O-])c2)C(=O)Nc2cccc(C(=O)O)c2)cc1 | 0 | 43* | 0 | 15 | . | -1
C[C@H]1CN([C@@H](C)CO)C(=O)c2cccc(NC(=O)c3ccncc3)c2O[C@@H]1CN(C)Cc1ccc(C(=O)Nc2ccccc2N)cc1 | 58* | 0 | . | 2 | . | -1
O=C(Nc1ccnn1C1CCN(C(=O)c2ccc(C(F)(F)F)cc2)CC1)C1CC1 | . | 0 | 3 | 5 | 2 | 23*
N#C/C(=C\c1ccc(C(=O)O)cc1)c1nc2sc3c(c2c(=O)[nH]1)CCCC3 | . | 0 | -7 | 15 | . | 20*
C[C@@H]1CCCCO[C@@H](CN(C)S(=O)(=O)c2ccccc2)[C@H](C)CN([C@H](C)CO)C(=O)c2cc(NS(=O)(=O)c3ccccc3)ccc2O1 | 0 | -1 | -11 | 0 | . | 5
CO[C@H]1CN(C)C(=O)c2ccc(NC(=O)C3CCCC3)cc2OC[C@H](C)N(C(C)=O)C[C@H]1C | 0 | 0 | -33 | 1 | -3 | 0
CO[C@@H]1CN(C)C(=O)c2cc(NC(C)=O)ccc2OC[C@H](C)NC[C@@H]1C | 0 | 0 | . | 3 | 9 | 0
CN(C(=O)c1cccc(C#N)c1)c1nnc(-c2ccncc2)s1 | . | . | 8 | . | . | .
Cc1ccc(OCC(=O)N2CCN(S(C)(=O)=O)CC2)cc1 | . | 0 | 3 | 18 | 3 | -6
CCOC(=O)C1=NN(c2ccc(OC)cc2)C2C(=O)N(c3ccccc3OC)C(=O)C12 (configuration not stated) | 3 | 0 | -9 | 13 | . | -2
COc1ccc(NC(=O)N[C@H]2CC[C@@H](CCNC(=O)Nc3cc(F)ccc3F)O[C@@H]2CO)cc1 | 0 | . | 2 | -6 | 14 | .
Cc1nnc(SCC(=O)NC(=O)Nc2ccc3c(c2)OCCO3)s1 | 4 | 43* | -15 | -11 | . | -4
